In ChEMBL document CHEMBL5230179, “Novel irreversible peptidic inhibitors of transglutaminase 2” (RSC Med Chem, 2023):
Active and inactive are the calls of the source. The calls are words filed in the database; no cut-off is given here.

Key:
[1] = biological target: T1, Protein-glutamine gamma-glutamyltransferase (Homo sapiens, UniProt P21980); experiment: Irreversible inhibition of recombinant human TG2 expressed in Escherichia coli BL21 assessed as inhibition constant using AL5 as substrate by continuous chromogenic assay
T1 sequence (P21980 whole entry): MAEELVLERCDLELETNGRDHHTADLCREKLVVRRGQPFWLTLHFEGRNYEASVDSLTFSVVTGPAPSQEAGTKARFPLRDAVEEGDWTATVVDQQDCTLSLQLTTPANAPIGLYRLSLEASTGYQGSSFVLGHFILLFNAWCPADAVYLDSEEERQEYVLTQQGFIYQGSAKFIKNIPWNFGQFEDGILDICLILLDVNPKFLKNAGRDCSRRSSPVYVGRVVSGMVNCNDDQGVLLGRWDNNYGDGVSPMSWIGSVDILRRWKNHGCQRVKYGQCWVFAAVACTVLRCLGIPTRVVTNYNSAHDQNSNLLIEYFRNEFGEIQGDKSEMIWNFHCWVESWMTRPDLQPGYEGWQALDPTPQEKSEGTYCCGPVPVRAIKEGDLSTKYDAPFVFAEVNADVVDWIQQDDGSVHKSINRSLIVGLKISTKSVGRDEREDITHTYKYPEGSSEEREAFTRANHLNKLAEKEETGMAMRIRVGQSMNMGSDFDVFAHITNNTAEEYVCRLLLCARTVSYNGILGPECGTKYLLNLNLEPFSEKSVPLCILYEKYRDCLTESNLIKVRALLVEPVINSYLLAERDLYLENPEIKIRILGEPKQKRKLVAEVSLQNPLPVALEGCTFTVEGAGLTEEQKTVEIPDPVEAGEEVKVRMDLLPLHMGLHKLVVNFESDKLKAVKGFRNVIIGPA
Outline: (§1)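 Human TG2 expressed and purified from E. coli BL21; AL5 (Cbz-Glu(γ-p-nitrophenyl ester)-Gly-OH) hydrolysis read at 405 nm for 20 min at 25 °C under Kitz–Wilson conditions; final 100 µM AL5, 50 mM MOPS pH 6.9, 7.5 mM CaCl2, 5 mU/mL TG2, <5% DMSO; ≥4 inhibitor levels; rate constants fitted by saturation model against [I]/α (α = 1 + [S]/KM) for kinact and KI.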

[2] = biological target: T2, Protein-glutamine gamma-glutamyltransferase (Homo sapiens) (UniProt P21980); experiment: Irreversible inhibition of recombinant human TG2 expressed in Escherichia coli BL21 assessed as ratio of Kinact/Ki using AL5 as substrate by continuous chromogenic assay; outline: as §1
T2 sequence (whole entry): T1 sequence (P21980 whole entry)

[3] = biological target: T2, Protein-glutamine gamma-glutamyltransferase (Homo sapiens); experiment: Irreversible inhibition of recombinant human TG2 expressed in Escherichia coli BL21 assessed as Kinact using AL5 as substrate by continuous chromogenic assay; outline: as §1
[4] = biological target: T2, Protein-glutamine gamma-glutamyltransferase (Homo sapiens); experiment: Irreversible inhibition of recombinant human TG2 expressed in Escherichia coli BL21 assessed as ratio of Kinact/Ki using AL5 as substrate by linear regression analysis
Outline: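 Same TG2/AL5 continuous 405 nm assay (100 µM AL5, 5 mU/mL TG2, 50 mM MOPS, 7.5 mM CaCl2, 25 °C, 20 min); where saturation was not reached, rate constants of the lowest 3 inhibitor concentrations fitted by linear regression, slope taken as kinact/KI.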

[5] = Apparent permeability from apical to basolateral side in MDCK-MDR1 cells; format: ADME, cell-based, Canis lupus familiaris; conditions: dog
[6] = Lipophilicity, logP of the compound; format: physicochemical; conditions: octanol/water
[7] = test system: MDR1; experiment: Efflux ratio of apparent permeability in MDCK-MDR1 cells; format: ADME, cell-based, Canis lupus familiaris; conditions: dog
[8] = Apparent permeability from basolateral to apical side in MDCK-MDR1 cells; format: ADME, cell-based, Canis lupus familiaris; conditions: dog
[9] = test system: SCC-13; experiment: Inhibition of cell invasion in human SCC-13 cells at 10 to 50 uM measured over 20 hrs by DAPI staining based fluorescence microscopic analysis; format: functional; conditions: dose 10-50 µM
Outline: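 Matrigel-coated inserts (8-µm pores); 20,000 SCC-13 cells seeded in upper chamber in growth medium with 1% FCS, lower chamber 10% FCS; invasion followed over 0–20 h; membrane fixed in 4% paraformaldehyde, nuclei DAPI-stained, cells on lower surface counted by fluorescence microscopy.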

[10] = test system: SCC-13; experiment: Antiproliferative activity against human SCC-13 cells assessed as dose-dependent inhibition at 25 to 100 uM incubated for 48 hrs by Coulter cell counter analysis; format: functional, cell-based; conditions: dose 25-100 µM

Row | SMILES | Ki [1] [µM] | Ratio [2] | Kinact [3] [min⁻¹] | other results
1 | C=CC(=O)NCCCC[C@H](NC(=O)OCc1ccccc1)C(=O)N1CCN(C(=O)[C@@H](CC(C)C)NC(=O)c2cccc3ccccc23)CC1 | 4.4 | 330 10^3/M/min | 1.4 | –
2 | C=CC(=O)NCCCC[C@H](NC(=O)Cc1ccccc1C)C(=O)N1CCN(C(=O)[C@@H](Cc2ccccc2)NC(=O)c2cccc3ccccc23)CC1 | – | – | – | Ratio [4]: 238 10^3/M/min
3 | C=CC(=O)NCCCC[C@H](NC(=O)Cc1ccccc1C)C(=O)N1CCN(C(=O)[C@H](C)NC(=O)c2cccc3ccccc23)CC1 | 9.5 | 418 10^3/M/min | 3.95 | –
4 | C=CC(=O)NCCCC[C@H](NC(=O)OCc1ccccc1)C(=O)N1CCN(C(=O)CNC(=O)c2cccc3ccccc23)CC1 | 0.3 | 513 10^3/M/min | 0.16 | Papp A→B [5]: 0.55 ×10⁻⁶ cm/s; logP [6]: 2.99; efflux ratio [7]: 15.5; Papp B→A [8]: 8.43 ×10⁻⁶ cm/s
5 | C=CC(=O)NCCCC[C@H](NC(=O)Cc1ccccc1Br)C(=O)N1CCN(C(=O)[C@@H](Cc2ccccc2)NC(=O)c2cccc3ccccc23)CC1 | – | – | – | Ratio [4]: 132 10^3/M/min
6 | C=CC(=O)NCCCC[C@H](NC(=O)Cc1ccc(F)cc1F)C(=O)N1CCN(C(=O)[C@H](C)NC(=O)c2cccc3ccccc23)CC1 | 5.1 | 225 10^3/M/min | 1.16 | –
7 | C=CC(=O)NCCCC[C@H](NC(=O)OCc1ccccc1)C(=O)N1CCN(C(=O)[C@@H](C)NC(=O)c2cccc3ccccc23)CC1 | 1.3 | 590 10^3/M/min | 0.75 | –
8 | C=CC(=O)NCCCC[C@H](NC(=O)Cc1ccccc1Br)C(=O)N1CCN(C(=O)[C@H](C)NC(=O)c2cccc3ccccc23)CC1 | 9.8 | 275 10^3/M/min | 2.69 | –
9 | C=CC(=O)NCCCC[C@H](NC(=O)Cc1ccccc1Cl)C(=O)N1CCN(C(=O)[C@@H](C)NC(=O)c2cccc3ccccc23)CC1 | – | – | – | Ratio [4]: 170 10^3/M/min
10 | C=CC(=O)NCCCC[C@H](NC(=O)Cc1ccccc1Br)C(=O)N1CCN(C(=O)[C@@H](C)NC(=O)c2cccc3ccccc23)CC1 | – | 209 10^3/M/min | – | –
11 | C=CC(=O)NCCCC[C@H](NC(=O)OCc1ccccc1)C(=O)N1CCN(C(=O)[C@@H](NC(=O)c2cccc3ccccc23)C(C)CC)CC1 (some centres undefined) | 8.1 | 300 10^3/M/min | 2.4 | –
12 | C=CC(=O)NCCCC[C@H](NC(=O)OCc1ccccc1)C(=O)N1CCN(C(=O)[C@H](Cc2ccccc2)NC(=O)c2cccc3ccccc23)CC1 | 2.1 | 470 10^3/M/min | 0.99 | –
13 | C=CC(=O)NCCCC[C@H](NC(=O)Cc1ccccc1Cl)C(=O)N1CCN(C(=O)[C@H](C)NC(=O)c2cccc3ccccc23)CC1 | 9.3 | 211 10^3/M/min | 1.97 | –
14 | C=CC(=O)NCCCC[C@H](NC(=O)OCc1ccccc1)C(=O)N[C@H](C(=O)N1CCN(C(=O)c2cccc3ccccc23)CC1)C(C)C | 5.1 | 56 10^3/M/min | 0.29 | –
15 | C=CC(=O)NCCCC[C@H](NC(=O)OCc1ccccc1)C(=O)N[C@@H](C(=O)N1CCN(C(=O)c2cccc3ccccc23)CC1)C(C)C | 3.4 | 65 10^3/M/min | 0.22 | –
16 | C=CC(=O)NCCCC[C@H](NC(=O)Cc1ccccc1C)C(=O)N1CCN(C(=O)[C@H](Cc2ccccc2)NC(=O)c2cccc3ccccc23)CC1 | 8.8 | 171 10^3/M/min | 1.51 | –
17 | C=CC(=O)NCCCC[C@H](NC(=O)Cc1ccccc1Cl)C(=O)N1CCN(C(=O)[C@@H](Cc2ccccc2)NC(=O)c2cccc3ccccc23)CC1 | – | – | – | Ratio [4]: 127 10^3/M/min

Now from value to molecule, other results behind:

Row | Ki [1] [µM] | Ratio [2] | Kinact [3] [min⁻¹] | SMILES | other results
18 | 2.3 | 330 10^3/M/min | 0.77 | C=CC(=O)NCCCC[C@H](NC(=O)OCc1ccccc1)C(=O)NCC(=O)N1CCN(C(=O)c2cccc3ccccc23)CC1 | –
19 | 1.3 | 595 10^3/M/min | 0.75 | C=CC(=O)NCCCC[C@H](NC(=O)OCc1ccccc1)C(=O)N1CCN(C(=O)[C@H](NC(=O)c2cccc3ccccc23)C(C)C)CC1 | –
20 | 2.9 | 272 10^3/M/min | 0.79 | C=CC(=O)NCCCC[C@H](NC(=O)OCc1ccccc1)C(=O)N1CCN(C(=O)[C@@H](NC(=O)c2cccc3ccccc23)C(C)C)CC1 | –
21 | 1.3 | 182 10^3/M/min | 0.24 | C=CC(=O)NCCCC[C@H](NC(=O)Cc1ccccc1Br)C(=O)N1CCN(C(=O)[C@H](Cc2ccccc2)NC(=O)c2cccc3ccccc23)CC1 | –
22 | 3.3 | 502 10^3/M/min | 1.68 | C=CC(=O)NCCCC[C@H](NC(=O)Cc1ccccc1F)C(=O)N1CCN(C(=O)[C@H](C)NC(=O)c2cccc3ccccc23)CC1 | –
23 | 2.3 | 610 10^3/M/min | 1.4 | C=CC(=O)NCCCC[C@H](NC(=O)OCc1ccccc1)C(=O)N1CCN(C(=O)[C@H](C)NC(=O)c2cccc3ccccc23)CC1 | –
24 | 12.8 | 240 10^3/M/min | 3.1 | C=CC(=O)NCCCC[C@H](NC(=O)OCc1ccccc1)C(=O)N1CCN(C(=O)[C@H](CC(C)C)NC(=O)c2cccc3ccccc23)CC1 | –
25 | 14.9 | 374 10^3/M/min | 5.59 | C=CC(=O)NCCCC[C@H](NC(=O)Cc1ccccc1C)C(=O)N1CCN(C(=O)[C@@H](C)NC(=O)c2cccc3ccccc23)CC1 | –
26 | 1 | 760 10^3/M/min | 0.8 | C=CC(=O)NCCCC[C@H](NC(=O)OCc1ccccc1)C(=O)N1CCN(C(=O)[C@@H](Cc2ccccc2)NC(=O)c2cccc3ccccc23)CC1 | Papp A→B [5]: 0.06 ×10⁻⁶ cm/s; logP [6]: 2.73; efflux ratio [7]: 96.7; inhibition [9]: Active; Papp B→A [8]: 5.46 ×10⁻⁶ cm/s; Activity [10]: inactive
27 | 6 | 252 10^3/M/min | 1.52 | C=CC(=O)NCCCC[C@H](NC(=O)Cc1ccccc1OC)C(=O)N1CCN(C(=O)[C@H](C)NC(=O)c2cccc3ccccc23)CC1 | –
28 | 1.6 | 155 10^3/M/min | 0.25 | C=CC(=O)NCCCC[C@H](NC(=O)Cc1ccccc1Cl)C(=O)N1CCN(C(=O)[C@H](Cc2ccccc2)NC(=O)c2cccc3ccccc23)CC1 | –
